Active and inactive are the calls of the source. The rule behind the calls is not given here.
Columns and labels:
SOS1-KRAS = SOS1-KRAS (Homo sapiens, UniProt Q07889); test: Inhibition of N-terminal GST-tagged recombinant human KRAS G12C mutant (1 to 169 residues) expressed in Escherichia coli/N-terminal His10-tagged wild-type recombinant human SOS1 catalytic domain (564 to 1049 residues) expressed in Escherichia coli protein-protein interaction preincubated for 2 mins with KRAS followed by SOS1 addition measured after 60 mins in presence of anti-6His-XL665 by HTRF analysis
[1] = target: Epidermal growth factor receptor (Homo sapiens, UniProt P00533); test: Inhibition of human EGFR using biotin-aminohexyl-AEEEEYFELVAKKK as substrate preincubated for 15 mins followed by substrate/ATP addition measured after 20 mins by FRET assay
Homo sapiens [2] = species on record: Homo sapiens; test: (§1) Stabilization of N-terminal His10-tagged recombinant human KRAS G12C/C118S mutant (1 to 169 residues) expressed in Escherichia coli/N-terminal His10-tagged wild-type recombinant human SOS1 catalytic domain (564 to 1049 residues) expressed in Escherichia coli by HTRF analysis
Procedure, shortened: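 HTRF equilibrium-binding read-out of KRASG12C_C118S with SOS1cat, detected by fluorescently labelled antibodies including a terbium donor. Signal normalized with DMSO control as 100% and no-SOS1cat wells as 0%. Data are mean ± SD, n = 4.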

Homo sapiens [3] = species on record: Homo sapiens; test: as §1, with “coli/Series S C1 sensor chip-immobilized biotinylated N-terminal” for “coli/N-terminal”, “coli at 100 to 500 uM measured for 360 secs” for “coli”, “SPR” for “HTRF”; conditions: dose 100-500 µM, time 360.0 sec
Procedure, shortened: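 SOS1cat is immobilized on the chip, and 250 nM KRASG12C_C118S is flowed over with or without test compound. Compound alone at 100, 250 and 500 µM is also injected to gauge unspecific binding to SOS1cat. Buffer injection serves as the blank.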

Homo sapiens [4] = species on record: Homo sapiens; test: Stabilization of N-terminal His10-tagged 15N-labeled recombinant human KRAS G12C/C118S mutant (1 to 169 residues) expressed in Escherichia coli/N-terminal His10-tagged wild-type recombinant human SOS1 catalytic domain (564 to 1049 residues) expressed in Escherichia coli at 1 mM incubated for 30 mins by 2D-NMR analysis
[5] = tested on: GTPase KRas (Homo sapiens), P01116 [G12C]; test: Stabilization of N-terminal GST-tagged recombinant human KRAS G12C mutant (1 to 169 residues) expressed in Escherichia coli assessed as change in melting temperature at 100 uM with heating from 25 to 85 degreeC by thermal shift assay
[6] = target: Son of sevenless homolog 2 (Homo sapiens, UniProt Q07890); test: Inhibition of N-terminal His10-tagged wild-type recombinant human SOS2 catalytic domain (564 to 1043 residues) expressed in Escherichia coli assessed as reduction in KRAS G12C mutant activation preincubated for 10 mins with KRAS followed by SOS2 addition measured after 30 mins in presence of EDA-GTP-DY-647P1 by HTRF analysis
K562 = test: Antiproliferative activity against human K562 cells assessed as inhibition of cell viability incubated for 72 hrs by Cell Titer Glo assay; assay type: functional, cell-based; conditions: K562, 72 h
Procedure, shortened: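 K-562 cells (wild-type KRAS, sourced from ATCC) were tested for antiproliferative response.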

[7] = target: T1, Guanine nucleotide exchange factor DBS (Homo sapiens, UniProt O15068); test: Inhibition of human DBS assessed as reduction in CDC42 activation preincubated for 1 min with CDC42 followed by DBS addition measured after 20 mins in presence of EDA-GTP-DY-647P1 by HTRF analysis
T1 sequence (O15068 whole entry): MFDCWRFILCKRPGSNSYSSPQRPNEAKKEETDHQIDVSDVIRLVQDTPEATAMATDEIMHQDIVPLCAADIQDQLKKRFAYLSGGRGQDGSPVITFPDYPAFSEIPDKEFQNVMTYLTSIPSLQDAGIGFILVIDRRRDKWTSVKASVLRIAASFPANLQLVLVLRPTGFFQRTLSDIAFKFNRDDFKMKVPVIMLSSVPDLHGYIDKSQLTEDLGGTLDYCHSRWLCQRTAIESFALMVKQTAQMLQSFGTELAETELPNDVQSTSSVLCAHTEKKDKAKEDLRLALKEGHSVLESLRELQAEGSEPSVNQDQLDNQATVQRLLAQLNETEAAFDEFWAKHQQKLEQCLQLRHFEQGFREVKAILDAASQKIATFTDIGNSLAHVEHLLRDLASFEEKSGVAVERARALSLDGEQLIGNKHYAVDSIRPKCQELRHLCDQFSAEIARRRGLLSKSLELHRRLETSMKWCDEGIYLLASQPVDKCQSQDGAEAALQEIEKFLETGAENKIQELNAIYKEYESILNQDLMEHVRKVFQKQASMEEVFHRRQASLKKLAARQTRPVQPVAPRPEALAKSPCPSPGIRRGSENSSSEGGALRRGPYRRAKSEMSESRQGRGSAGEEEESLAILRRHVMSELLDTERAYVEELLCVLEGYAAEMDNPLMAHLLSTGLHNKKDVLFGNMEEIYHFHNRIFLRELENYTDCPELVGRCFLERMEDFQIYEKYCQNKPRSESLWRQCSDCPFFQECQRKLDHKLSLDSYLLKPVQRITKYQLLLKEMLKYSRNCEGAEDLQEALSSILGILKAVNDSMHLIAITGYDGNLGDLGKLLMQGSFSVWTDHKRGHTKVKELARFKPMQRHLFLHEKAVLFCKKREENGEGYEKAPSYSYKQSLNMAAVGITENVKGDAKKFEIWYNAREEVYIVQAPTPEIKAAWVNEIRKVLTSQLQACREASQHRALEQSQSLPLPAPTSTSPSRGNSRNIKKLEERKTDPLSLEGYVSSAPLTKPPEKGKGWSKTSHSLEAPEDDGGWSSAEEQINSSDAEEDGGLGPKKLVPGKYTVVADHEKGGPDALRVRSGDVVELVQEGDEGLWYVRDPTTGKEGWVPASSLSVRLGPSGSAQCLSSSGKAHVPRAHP

NCI-H358 = test: Antiproliferative activity against human NCI-H358 cells assessed as inhibition of cell viability incubated for 72 hrs by Cell Titer Glo assay; assay type: functional, cell-based; conditions: NCI-H358, 72 h
Procedure, shortened: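 NCI-H358 cells (KRAS G12C mutant) were sourced from ATCC.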

MOLM-13 = test: Antiproliferative activity against human MOLM-13 cells assessed as inhibition of cell viability incubated for 72 hrs by Cell Titer Glo assay; assay type: functional, cell-based; conditions: MOLM-13, 72 h
[8] = target: T2, Son of sevenless homolog 1 (Homo sapiens) (UniProt Q07889); test: Stabilization of N-terminal His10-tagged wild-type recombinant human SOS1 catalytic domain (564 to 1049 residues) expressed in Escherichia coli assessed as change in melting temperature at 100 uM with heating from 25 to 85 degreeC by thermal shift assay
T2 sequence (whole entry): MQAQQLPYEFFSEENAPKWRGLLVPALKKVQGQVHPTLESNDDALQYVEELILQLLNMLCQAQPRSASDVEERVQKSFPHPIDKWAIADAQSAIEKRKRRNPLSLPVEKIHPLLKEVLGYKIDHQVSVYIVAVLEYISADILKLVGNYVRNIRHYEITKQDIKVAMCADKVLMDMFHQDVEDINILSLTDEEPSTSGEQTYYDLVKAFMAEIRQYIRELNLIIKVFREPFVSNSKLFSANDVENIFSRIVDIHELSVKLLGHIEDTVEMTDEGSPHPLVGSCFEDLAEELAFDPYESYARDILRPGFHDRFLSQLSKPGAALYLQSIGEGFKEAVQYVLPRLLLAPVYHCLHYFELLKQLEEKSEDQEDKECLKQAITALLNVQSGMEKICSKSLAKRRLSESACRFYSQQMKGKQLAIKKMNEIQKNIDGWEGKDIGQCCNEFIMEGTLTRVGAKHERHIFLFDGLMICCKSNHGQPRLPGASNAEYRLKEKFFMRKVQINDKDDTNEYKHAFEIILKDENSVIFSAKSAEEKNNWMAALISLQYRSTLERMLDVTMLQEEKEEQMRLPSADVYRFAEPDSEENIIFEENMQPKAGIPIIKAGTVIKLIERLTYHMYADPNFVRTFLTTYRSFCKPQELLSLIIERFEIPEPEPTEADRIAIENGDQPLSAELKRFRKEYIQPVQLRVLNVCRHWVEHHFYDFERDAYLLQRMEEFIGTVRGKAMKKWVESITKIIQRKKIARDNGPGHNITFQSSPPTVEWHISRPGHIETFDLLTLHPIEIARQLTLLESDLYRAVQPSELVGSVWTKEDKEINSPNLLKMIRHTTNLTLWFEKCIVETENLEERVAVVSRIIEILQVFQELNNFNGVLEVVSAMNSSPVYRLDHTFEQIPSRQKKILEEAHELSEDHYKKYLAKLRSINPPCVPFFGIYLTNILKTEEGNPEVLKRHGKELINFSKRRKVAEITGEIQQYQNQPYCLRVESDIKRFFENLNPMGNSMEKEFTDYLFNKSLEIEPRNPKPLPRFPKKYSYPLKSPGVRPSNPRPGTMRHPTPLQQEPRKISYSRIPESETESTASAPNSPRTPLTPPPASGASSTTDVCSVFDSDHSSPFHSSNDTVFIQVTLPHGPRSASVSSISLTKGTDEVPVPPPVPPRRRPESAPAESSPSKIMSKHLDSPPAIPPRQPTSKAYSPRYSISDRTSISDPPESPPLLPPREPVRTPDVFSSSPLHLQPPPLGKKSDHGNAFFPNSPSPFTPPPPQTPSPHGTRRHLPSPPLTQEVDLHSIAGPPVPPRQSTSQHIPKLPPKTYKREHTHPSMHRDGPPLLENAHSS

[9] = target: GTPase KRas (Homo sapiens) (UniProt P01116); test: Stabilization of N-terminal His10-tagged wild-type recombinant human KRAS (1 to 169 residues) expressed in Escherichia coli assessed as change in melting temperature at 100 uM with heating from 25 to 85 degreeC by thermal shift assay

COCCNCc1ccccc1-c1ccc(C(C)Nc2nc(C)nc3cc(OC)c(OC)cc23)s1 (centres undefined)
IC50 (SOS1-KRAS): 100 nM

COc1cc2nccc(N[C@H](C)c3cccc4ccccc34)c2cc1OC
IC50 (SOS1-KRAS): 2590 nM

CCN(CC)Cc1ccccc1-c1ccc(C(C)Nc2nc(C)nc3cc(OC)c(OC)cc23)s1 (centres undefined)
IC50 (SOS1-KRAS): 170 nM

COc1cc2nc(C)nc(NC(C)c3ccc(-c4ccccc4CNCc4ccccc4)s3)c2cc1OC (centres undefined)
IC50 (SOS1-KRAS): 470 nM

COc1cc2nc(C)nc(NC(C)c3ccc(-c4ccccc4CN)s3)c2cc1OC (centres undefined)
IC50 (SOS1-KRAS): 80 nM

COc1cc2nc(N(C)C)nc(N[C@H](C)c3cccc4ccccc34)c2cc1OC
IC50 [1]: > 20000 nM
IC50 (SOS1-KRAS): 800 nM

COc1cc2nc(C)nc(NC(C)c3ccc(-c4ccccc4[C@@H](C)N)s3)c2cc1OC (some centres undefined)
IC50 (SOS1-KRAS): 200 nM

COc1cc2nc(C)nc(NC(C)c3ccc(-c4ccccc4C(C)(C)N)s3)c2cc1OC (centres undefined)
IC50 (SOS1-KRAS): 400 nM

O=C(CO)N1CCc2ccccc2C1
Activity (Homo sapiens [2]): inactive
Activity (Homo sapiens [3]): inactive
Activity (Homo sapiens [4]): inactive

CNCc1ccccc1-c1csc([C@H](C)Nc2nc(C)nc3cc(OC)c(OC)cc23)c1 [BAY-294]
IC50 [1]: > 20000 nM
ΔTm [5]: -0.6 °C
IC50 [6]: > 20000 nM
IC50 (K562): 7500 nM
IC50 [7]: > 20000 nM
IC50 (NCI-H358): 3390 nM
IC50 (MOLM-13): 7570 nM
ΔTm [8]: 0.28 °C
ΔTm [9]: -0.05 °C

CCNCc1ccccc1-c1ccc(C(C)Nc2nc(C)nc3cc(OC)c(OC)cc23)s1 (centres undefined)
IC50 (SOS1-KRAS): 55 nM

COc1cc2nc(C)nc(NC(C)c3ccc(-c4ccccc4CN(C)CCO)s3)c2cc1OC (centres undefined)
IC50 (SOS1-KRAS): 47 nM

COc1cc2nc(C)nc(NC(C)c3ccc(-c4ccccc4CN(C)C)s3)c2cc1OC (centres undefined)
IC50 (SOS1-KRAS): 40 nM

COc1cc2nc(C(F)(F)F)nc(N[C@H](C)c3cccc4ccccc34)c2cc1OC
IC50 [1]: > 20000 nM
IC50 (SOS1-KRAS): 1450 nM

COc1cc2nc(C)nc(NC(C)c3ccc(-c4ccccc4S(=O)(=O)N(C)C)s3)c2cc1OC (centres undefined)
IC50 (SOS1-KRAS): 2160 nM

COc1cc2nc(C)nc(NC(C)c3ccc(-c4ccccc4S(C)(=O)=O)s3)c2cc1OC (centres undefined)
IC50 (SOS1-KRAS): 1410 nM

COc1cc2nc(C)nc(NC(C)c3ccc(-c4ccc(F)cc4CNC(C)=O)s3)c2cc1OC (centres undefined)
IC50 (SOS1-KRAS): 590 nM

From ChEMBL document CHEMBL5678818, “Discovery of potent SOS1 inhibitors that block RAS activation via disruption of the RAS-SOS1 interaction” (Proc Natl Acad Sci U S A, 2019)
